Experiments:
[1] = compound: COc1cc(OC)c(C(=O)/C=C/c2ccccc2)c(O)c1CN1CCCCC1; assay: Inhibition of Sprague-Dawley rat brain AChE using acetylthiocholin iodide as substrate at 2.2 uM by Michaelis-Menten equation
In short: (§1)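 Kinetic analysis: Km and vmax were determined at several inhibitor concentrations. Ki for the free enzyme came from a linear replot of slope against inhibitor concentration. Ki′ for the enzyme–substrate complex came from a linear replot of intercept against inhibitor concentration.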

[2] = compound: COc1cc(OC)c(C(=O)/C=C/c2ccccc2)c(O)c1CN1CCCCC1; assay: Inhibition of Sprague-Dawley rat brain AChE using acetylthiocholin iodide as substrate at 4.4 uM by Michaelis-Menten equation; in short: as §1

B1: Acetylcholinesterase (Rattus norvegicus), P37136 (protein)
chain: MRPPWYPLHTPSLASPLLFLLLSLLGGGARAEGREDPQLLVRVRGGQLRGIRLKAPGGPVSAFLGIPFAEPPVGSRRFMPPEPKRPWSGILDATTFQNVCYQYVDTLYPGFEGTEMWNPNRELSEDCLYLNVWTPYPRPTSPTPVLIWIYGGGFYSGASSLDVYDGRFLAQVEGTVLVSMNYRVGTFGFLALPGSREAPGNVGLLDQRLALQWVQENIAAFGGDPMSVTLFGESAGAASVGMHILSLPSRSLFHRAVLQSGTPNGPWATVSAGEARRRATLLARLVGCPPGGAGGNDTELISCLRTRPAQDLVDHEWHVLPQESIFRFSFVPVVDGDFLSDTPDALINTGDFQDLQVLVGVVKDEGSYFLVYGVPGFSKDNESLISRAQFLAGVRIGVPQASDLAAEAVVLHYTDWLHPEDPAHLRDAMSAVVGDHNVVCPVAQLAGRLAAQGARVYAYIFEHRASTLTWPLWMGVPHGYEIEFIFGLPLDPSLNYTVEERIFAQRLMQYWTNFARTGDPNDPRDSKSPRWPPYTTAAQQYVSLNLKPLEVRRGLRAQTCAFWNRFLPKLLSATDTLDEAERQWKAEFHRWSSYMVHWKNQFDHYSKQERCSDL
Protein B1 has a Km [1] of 4.18 mM, a Vmax [1] of 0.0288 deltaA/min and a Km [2] of 4.63 mM. The Vmax [2] was 0.0212 deltaA/min.

Source: ChEMBL document CHEMBL3352678, “Synthesis and acetylcholinesterase inhibitory activity of Mannich base derivatives flavokawain B” (Bioorg Med Chem Lett, 2014)
